These results are taken from paper PMC5563258 (Journal of medicinal chemistry, 2017).

Data set [1] concerns the target T1, D3R (Homo sapiens, UniProt P35462). The experiment in a line: Go BRET activation assay. The class given is cell-based. To be noted: for Functional efficacy class: Go BRET activation assay, Figure 1.
In data set [2] the target is T1, D3R. Kind of data set: β-arrestin recruitment assay. It is filed as cell-based. The note with it: Figure 2. The method in brief: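 HEK293T cells were transiently transfected (polyethylenimine) with D3R–Rluc8 (C-terminal), mVenus–β-arrestin 2 (N-terminal) and GRK2, and assayed ~48 h later. Cells in PBS + 5 mM glucose got coelenterazine H (5 µM) for 8 min, then test compound (final 10 pM–100 µM). BRET1 (510–540/485 nm) was read at 30 min, normalized to vehicle (0%) and dopamine (100%), and fitted sigmoidally.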

For data set [3] the following is noted: dogs; cited from earlier work.
Data set [4] concerns the target T1, D3R. To be noted: BRET assay; cited from earlier work.

T1 sequence (P35462 whole entry): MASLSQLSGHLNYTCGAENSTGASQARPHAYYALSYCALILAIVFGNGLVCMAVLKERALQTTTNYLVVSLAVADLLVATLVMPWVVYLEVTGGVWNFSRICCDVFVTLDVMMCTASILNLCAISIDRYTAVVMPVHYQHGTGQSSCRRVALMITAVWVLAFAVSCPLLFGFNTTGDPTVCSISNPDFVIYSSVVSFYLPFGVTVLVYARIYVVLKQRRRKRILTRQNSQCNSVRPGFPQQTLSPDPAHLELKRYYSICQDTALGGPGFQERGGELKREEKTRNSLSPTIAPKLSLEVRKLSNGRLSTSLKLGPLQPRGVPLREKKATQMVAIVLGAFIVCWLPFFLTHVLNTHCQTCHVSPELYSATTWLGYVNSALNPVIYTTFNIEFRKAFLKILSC

As to `CC[C@H](O)CN1CCN(c2cccc(Cl)c2Cl)CC1` [(S)-6, (S)-1-(4-(2,3-Dichlorophenyl)piperazin-1-yl)butan-2-ol], the Functional efficacy class result at D3R [1] and at D3R [2] was “partial agonists” throughout. On to `O=C(NCC[C@@H](O)CN1CCN(c2cccc(Cl)c2Cl)CC1)c1cc2ccccc2[nH]1` [(R)-9], for which the Functional efficacy class entry on D3R [2] is “antagonists”. Turning to `Cc1ncoc1-c1nnc(SCCCN2CC3CC3(c3ccc(C(F)(F)F)cc3F)C2)n1C` (centres unmarked) [GSK598,809, 1-(2-fluoro-4-trifluoromethyl-phenyl)-3-{3-[4-methyl-5-(4-methyl-oxazol-5-yl)-4H-[1,2,4]triazol-3-ylsulfanyl]-propyl}-3-aza-bicyclo[3.1.0]hexane], in data set [3], the “Effect on cocaine-mediated increases in blood pressure and heart rate” value is “potentiate cocaine-mediated increases in blood pressure and heart rate”. For the compound `O=C(NCC[C@H](O)CN1CCN(c2cccc(Cl)c2Cl)CC1)c1cnc2ccccc2c1` [(S)-4, (S)-N-(4-(4-(2,3-Dichlorophenyl)piperazin-1-yl)-3-hydroxybutyl)quinoline-3-carboxamide], the Functional efficacy class result on D3R [1] and on D3R [2] was “partial agonists” throughout. As to `Clc1cccc(N2CCNCC2)c1Cl` [2,3-diCl-phenylpiperazine, 1-(2,3-dichlorophenyl)piperazine], the “Emax (% of dopamine efficacy)” value on D3R [4] is reported as 57.3%. As to `O=C(NCCCCN1CCN(c2cccc(Cl)c2Cl)CC1)c1cc2ccccc2[nH]1` [Compound 10], on D3R [1] (HEK-293T, read-out: Emax (% of dopamine efficacy)), the Emax was 16%. Consider `O=C(NCC[C@H](O)CN1CCN(c2cccc(Cl)c2Cl)CC1)c1cc2ccccc2[nH]1` [(S)-9], for which the Functional efficacy class result on D3R [1] and on D3R [2] was “partial agonists” throughout. `O=C(NCC[C@@H](O)CN1CCN(c2cccc(Cl)c2Cl)CC1)c1cnc2ccccc2c1` [(R)-4, (R)-N-(4-(4-(2,3-Dichlorophenyl)piperazin-1-yl)-3-hydroxybutyl)quinoline-3-carboxamide]: the Functional efficacy class entry on D3R [2] was “antagonists”.
